# Source: ChEMBL document CHEMBL1152483, “To determine the cytotoxicity of chlorambucil and one of its nitro-derivatives, conjugated to prasterone and pregnenolone, towards eight human cancer cell-lines” (Eur J Med Chem, 2009)
# Active and inactive are the calls of the source. The calls are words filed in the database; no cut-off is given here.
# What was measured:
# MDA-MB-468 [1] = assay: Cytotoxicity against human MDA-MB-468 cells […] after 5 days by MTT assay; format: functional, cell-based; conditions: MDA-MB-468, 120 h
# Procedure, shortened: (§1)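 Cells are grown in RPMI with 2 mM L-glutamine and 10% FBS and seeded at 400–1000 per well. They get doubling dilutions of drug, each dose in triplicate, for five days at 37 °C, 5% CO2, humidified. MTT at 3 mg/ml is added for 3 h, and formazan is dissolved in DMSO and read at 540 nm minus 620 nm. % growth inhibition is taken against control wells and IC50 calculated.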
# [2] = Partition coefficient, log P after 1 hr by UV spectroscopy; format: physicochemical; conditions: octanol/water
# Procedure, shortened: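 Compound is shaken in n-octanol/water for 1 h at 20 °C, then spun 10 min at 3600 g and the phases separated. Original and shaken solutions are diluted to 0.8 mg% and compared by UV spectroscopy at 200–400 nm. Log P is calculated by the Leo method.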
# MDA-MB-468 [3] = assay: Ratio of IC50 for […] human MDA-MB-468 cells transfected with NAD(P)H: quinone oxidoreductase NQO1 to IC50 for human MDA-MB-468 cells […]; format: functional
# NCI-H460 [4] = assay: Cytotoxicity against human H460 cells after 5 days by MTT assay; format: functional, cell-based; conditions: NCI-H460, 120 h; procedure, shortened: as §1
# MCF7 [5] = assay: Cytotoxicity against human MCF7 cells expressing estrogen and progesterone receptor after 5 days by MTT assay; format: functional, cell-based; conditions: MCF7, 120 h; procedure, shortened: as §1
# MDA-MB-468 [6] = assay: Cytotoxicity against human MDA-MB-468 cells transfected with NAD(P)H: quinone oxidoreductase NQO1 after 5 days by MTT assay; format: functional, cell-based; conditions: MDA-MB-468, 120 h; procedure, shortened: as §1
# A-375 [7] = assay: Cytotoxicity against human A375 cells after 5 days by MTT assay; format: functional, cell-based; conditions: A-375, 120 h; procedure, shortened: as §1
# [8] = Chemical stability assessed as rate of hydrolysis after 24 hrs by HPLC analysis in presence of pig liver esterase; format: physicochemical; conditions: read-out: Activity
# Procedure, shortened: (§2)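 Porcine liver esterase is preincubated about 15 min at 37 °C in phosphate buffer pH 7.4, then ester is added. Aliquots are taken at set times, quenched with an equal volume of acetonitrile, vortexed and spun 10 min at 11,600 g. Samples are run on RP-HPLC (C18, 2% acetic acid/acetonitrile pH 5.2, 1.2 ml/min, 254 nm). The zero reaction is ester in buffer alone for 15 min.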
# WiDr [9] = assay: Cytotoxicity against human WiDr cells after 5 days by MTT assay; format: functional, cell-based; conditions: 120 h; procedure, shortened: as §1
# [10] = Chemical stability assessed as rate of hydrolysis after 2 hrs by HPLC analysis in presence of pig liver esterase; format: physicochemical; conditions: read-out: Activity; procedure, shortened: as §2
# [11] = Cytotoxicity against human OVCA3 cells after 5 days by MTT assay; format: functional, cell-based; conditions: OVCA3, 120 h; procedure, shortened: as §1
# [12] = Metabolic stability in human plasma assessed as rate of hydrolysis after 24 hrs; format: ADME, cell-free; conditions: read-out: Activity
# Procedure, shortened: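 Ester stock is made in absolute ethanol and added to freshly prepared human plasma with PBS, then incubated at 37 °C. Samples are mixed with an equal volume of mobile phase, spun 20 min at 11,600 g, and the supernatant is diluted in mobile phase for RP-HPLC.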
# [13] = Alkylating activity in 0.2 M acetate buffer of pH 5.6 at 0.1 to 1 mM after 4 hrs by spectrophotometry relative to chlorambucil; format: physicochemical; conditions: pH 5.6, 4 h, 1000 µM
# Procedure, shortened: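 Each compound at 0.1–1.0 mM in 50% (v/v) acetone/ethanol is added to 0.2 M acetate buffer pH 5.6 with 5% (w/v) p-nitrobenzyl pyridine in acetone and incubated 4 h at 37 °C. Colour is then developed with 25% (v/v) 3-amino-1-propanol in tert-butanol and absorbance read at 560 nm.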
# Daoy [14] = assay: Cytotoxicity against human DaOY cells after 5 days by MTT assay; format: functional, cell-based; conditions: 120 h; procedure, shortened: as §1
# [15] = Chemical stability in phosphate buffer saline at pH 7.4 assessed as compound degradation by HPLC analysis; format: physicochemical; conditions: read-out: Activity
# Procedure, shortened: (§3)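 Esters are stored in phosphate buffered saline at 37 °C. Stability is followed over forty-five days by RP-HPLC (C18, acetic acid/acetonitrile pH 5.2, 1.2 ml/min, UV 254 nm), supported by infrared spectroscopy.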
# MDA-MB-468 [16] = assay: Cytotoxicity against human MDA-MB-468 cells transfected with NAD(P)H: quinone oxidoreductase NQO1 at < 100 uM after 5 days by MTT assay; format: functional, cell-based; procedure, shortened: as §1
# NCI-H460 [17] = assay: Cytotoxicity against human H460 cells at < 100 uM after 5 days by MTT assay; format: functional, cell-based; procedure, shortened: as §1
# WiDr [18] = assay: Cytotoxicity against human WiDr cells at < 100 uM after 5 days by MTT assay; format: functional, cell-based; procedure, shortened: as §1
# MDA-MB-468 [19] = assay: Cytotoxicity against human MDA-MB-468 cells […] at < 100 uM after 5 days by MTT assay; format: functional, cell-based; procedure, shortened: as §1
# A-375 [20] = assay: Cytotoxicity against human A375 cells at < 100 uM after 5 days by MTT assay; format: functional, cell-based; procedure, shortened: as §1
# OVCA3 = assay: Cytotoxicity against human OVCA3 cells at < 100 uM after 5 days by MTT assay; format: functional, cell-based; procedure, shortened: as §1
# Daoy [21] = assay: Cytotoxicity against human DaOY cells at < 100 uM after 5 days by MTT assay; format: functional, cell-based; procedure, shortened: as §1
# MCF7 [22] = assay: Cytotoxicity against human MCF7 cells expressing estrogen and progesterone receptor at < 100 uM after 5 days by MTT assay; format: functional, cell-based; procedure, shortened: as §1
# [23] = Chemical stability in phosphate buffer saline assessed as half life by HPLC analysis; format: physicochemical; procedure, shortened: as §3
# [24] = Metabolic stability in rat liver assessed as half life; format: ADME, tissue-based
# [25] = Metabolic stability in rat blood assessed as half life; format: ADME, tissue-based
Compound,IC50 (MDA-MB-468 [1]),logP at 1 h [2],Ratio IC50 (MDA-MB-468 [3]),IC50 (NCI-H460 [4]),IC50 (MCF7 [5]),IC50 (MDA-MB-468 [6]),IC50 (A-375 [7]),metabolised at 24 h [8],IC50 (WiDr [9]),metabolised at 2 h [10],IC50 [11],metabolised at 24 h [12],Activity [13],IC50 (Daoy [14]),other results
CC(=O)[C@H]1CC[C@H]2[C@@H]3CC=C4C[C@@H](OC(=O)CCCc5ccc(N(CCCl)CCCl)cc5)CC[C@]4(C)[C@H]3CC[C@]12C,10.3 µM,> 8,2,36.2 µM,90 µM,20.5 µM,74.2 µM,83%,86.3 µM,24%,88.8 µM,37%,18%,41.9 µM,–
C[C@]12CC[C@H](OC(=O)CCCc3ccc(N(CCCl)CCCl)c([N+](=O)[O-])c3)CC1=CC[C@@H]1[C@@H]2CC[C@]2(C)C(=O)CC[C@@H]12,7.25 µM,> 8,1.5,> 100 µM,> 100 µM,10.6 µM,> 100 µM,83%,> 100 µM,24%,> 100 µM,51%,8%,> 100 µM,degraded [15]: 46%
C[C@]12CC[C@H](OC(=O)CCCc3ccc(N(CCCl)CCCl)cc3)CC1=CC[C@@H]1[C@@H]2CC[C@]2(C)C(=O)CC[C@@H]12,5.48 µM,> 8,1.5,11.8 µM,72.5 µM,11.8 µM,61.4 µM,83%,> 100 µM,24%,82.5 µM,51%,70%,19.6 µM,–
CC(=O)[C@H]1CC[C@H]2[C@@H]3CC=C4C[C@@H](O)CC[C@]4(C)[C@H]3CC[C@]12C,–,–,–,–,–,–,–,–,–,–,–,–,–,–,Activity (MDA-MB-468 [16]): inactive; Activity (NCI-H460 [17]): inactive; Activity (WiDr [18]): inactive; Activity (MDA-MB-468 [19]): inactive; Activity (A-375 [20]): inactive; Activity (OVCA3): inactive; Activity (Daoy [21]): inactive; Activity (MCF7 [22]): inactive
CC(=O)[C@H]1CC[C@H]2[C@@H]3CC=C4C[C@@H](OC(=O)CCCc5ccc(N(CCCl)CCCl)c([N+](=O)[O-])c5)CC[C@]4(C)[C@H]3CC[C@]12C,19.3 µM,> 8,2,> 100 µM,68.3 µM,32.6 µM,> 100 µM,83%,> 100 µM,24%,> 100 µM,37%,4%,> 100 µM,degraded [15]: 48%
O=C(O)CCCc1ccc(N(CCCl)CCCl)cc1 [CHLORAMBUCIL],0.65 µM,3.8,–,2.19 µM,4.5 µM,0.79 µM,2.58 µM,–,7.13 µM,–,8.92 µM,–,> 100%,1.36 µM,half-life [23]: 1 h
C[C@]12CC[C@H](O)CC1=CC[C@@H]1[C@@H]2CC[C@]2(C)C(=O)CC[C@@H]12,–,–,–,–,–,–,–,–,–,–,–,–,–,–,Activity (MDA-MB-468 [16]): inactive; Activity (NCI-H460 [17]): inactive; Activity (WiDr [18]): inactive; Activity (MDA-MB-468 [19]): inactive; Activity (A-375 [20]): inactive; Activity (OVCA3): inactive; Activity (Daoy [21]): inactive; Activity (MCF7 [22]): inactive
O=C(O)CCCc1ccc(N(CCCl)CCCl)c([N+](=O)[O-])c1,1.16 µM,3.7,–,9.53 µM,23 µM,3.75 µM,9.46 µM,–,13 µM,–,15.6 µM,–,38%,5.3 µM,–
CC(C)(C)OC(=O)CCCc1ccc(N(CCCl)CCCl)cc1 [CHLORAMBUCIL TERTIARY BUTYL ESTER],–,–,–,–,–,–,–,–,–,–,–,–,–,–,half-life [24]: 2 h; half-life [25]: 7 h
